Experimental data as given in ChEMBL document CHEMBL4177768, “Synthesis and Biological Evaluation of Derivatives of Indoline as Highly Potent Antioxidant and Anti-inflammatory Agents” (J Med Chem, 2018).
Activity calls are given as the source filed them. The calls are words filed in the database; no cut-off is given here.

What was measured:
RAW264.7 [1] = assay: Cytoprotective activity against H2O2-induced oxidative stress in mouse RAW264.7 cells assessed as cell viability at 10 nM incubated for 2 hrs prior to H2O2 addition measured after 24 hrs by MTT assay (reference value: 68 to 72.8%); assay type: functional; details: read-out: Activity
RAW264.7 [2] = assay: Antiinflammatory activity in mouse RAW264.7 cells assessed as reduction in LPS-induced IL6 production at 1 pM to 100 nM incubated for 2 hrs prior to LPS challenge measured after 24 hrs by ELISA; assay type: functional, cell-based
Method in brief: (§1)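 RAW 264.7 macrophages were plated at 1×10^5 per well, grown overnight and washed with PBS. Compounds in water (final 1 pM-100 nM, medium with 2% FCS) were added 2 h at 37 °C before E. coli 0111:B4 LPS, 2.5 µg/mL. TNF-α was sampled at 8 h; IL-6 and nitrite (Griess) at 24 h. ELISA was used for cytokines. Values are % of the LPS + medium value in each experiment. Budesonide was the reference. 2-3 experiments, 6 wells per concentration.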

RAW264.7 [3] = assay: Antiinflammatory activity in mouse RAW264.7 cells assessed as reduction in LPS-induced nitric oxide production at 1 pM to 100 nM incubated for 2 hrs prior to LPS challenge measured after 24 hrs by Griess assay; assay type: functional, cell-based; method in brief: as §1
RAW264.7 [4] = assay: Antiinflammatory activity in mouse RAW264.7 cells assessed as reduction in LPS-induced TNF-alpha production at 1 pM to 100 nM incubated for 2 hrs prior to LPS challenge measured after 8 hrs by ELISA; assay type: functional, cell-based; method in brief: as §1
RAW264.7 [5] = assay: Antiinflammatory activity in mouse RAW264.7 cells assessed as reduction in LPS-induced TNF-alpha production at 1 nM incubated for 2 hrs prior to LPS challenge measured after 8 hrs by ELISA; assay type: functional; parameters: scale not given: the % may be the effect or the level left; method in brief: as §1
RAW264.7 [6] = assay: Antiinflammatory activity in mouse RAW264.7 cells assessed as reduction in LPS-induced IL-6 production at 1 nM incubated for 2 hrs prior to LPS challenge measured after 24 hrs by ELISA; assay type: functional; parameters: scale not given: the % may be the effect or the level left; method in brief: as §1
RAW264.7 [7] = assay: Antiinflammatory activity in mouse RAW264.7 cells assessed as reduction in LPS-induced nitric oxide production at 1 nM incubated for 2 hrs prior to LPS challenge measured after 24 hrs by Griess assay; assay type: functional; parameters: scale not given: the % may be the effect or the level left; method in brief: as §1
RAW264.7 [8] = assay: Cytoprotective activity against H2O2-induced oxidative stress in mouse RAW264.7 cells assessed as cell viability at 100 nM incubated for 2 hrs prior to H2O2 addition measured after 24 hrs by MTT assay (reference value: 68 to 72.8%); assay type: functional; details: read-out: Activity
RAW264.7 [9] = assay: Cytoprotective activity against H2O2-induced oxidative stress in mouse RAW264.7 cells assessed as decrease in caspase-3 activity at 1 pM incubated for 4 hrs prior to H2O2 addition measured after 90 mins by caspase-GloR reagent-based luminescence assay relative to control; assay type: functional
Method in brief: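 RAW 264.7 macrophages were pretreated with compound (1 pM or 1 nM) 4 h before H2O2 100 µM. Medium was replaced with fresh DMEM after 90 min and plates were incubated overnight. Caspase-Glo 3/7 reagent was added and luminescence read after 30 min at room temperature. Mean ± SD, 4-6 replicates.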

RAW264.7 [10] = assay: Antiinflammatory activity in mouse RAW264.7 cells assessed as reduction in LPS-induced TNF-alpha production at 100 pM to 100 nM incubated for 2 hrs prior to LPS challenge measured after 8 hrs by ELISA; assay type: functional, cell-based; method in brief: as §1
RAW264.7 [11] = assay: Antiinflammatory activity in mouse RAW264.7 cells assessed as reduction in LPS-induced IL-6 production at 100 pM to 100 nM incubated for 2 hrs prior to LPS challenge measured after 24 hrs by ELISA; assay type: functional, cell-based; method in brief: as §1
[12] = Cytotoxicity against mouse RAW264.7 cells assessed as cell viability at 10^-10 M after 24 hrs by MTT assay relative to control; assay type: cell-based; details: read-out: Activity
Method in brief: (§2)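 RAW 264.7 cells, seeded at 1×10^4 cells/mL and incubated 24 h, were exposed to compound from 1 pM to 100 nM. Viability was read by MTT (final 0.5 mg/mL, 1 h at 37 °C), with formazan dissolved in DMSO and OD at 570 nm. Results are compared with medium-only cells.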

RAW264.7 [13] = assay: Antiinflammatory activity in mouse RAW264.7 cells assessed as reduction in LPS-induced nitric oxide production at 100 pM incubated for 2 hrs prior to LPS challenge measured after 24 hrs by Griess assay; assay type: functional; method in brief: as §1
[14] = Cytotoxicity against mouse RAW264.7 cells assessed as cell viability at 10^-8 M after 24 hrs by MTT assay relative to control; assay type: cell-based; details: read-out: Activity; method in brief: as §2
[15] = Cytotoxicity against mouse RAW264.7 cells assessed as cell viability at 10^-11 M after 24 hrs by MTT assay relative to control; assay type: cell-based; details: read-out: Activity; method in brief: as §2
RAW264.7 [16] = assay: Antiinflammatory activity in mouse RAW264.7 cells assessed as reduction in LPS-induced TNF-alpha production at 100 pM incubated for 2 hrs prior to LPS challenge measured after 8 hrs by ELISA; assay type: functional; method in brief: as §1
[17] = Cytotoxicity against mouse RAW264.7 cells assessed as cell viability at 10^-7 M after 24 hrs by MTT assay relative to control; assay type: cell-based; details: read-out: Activity; method in brief: as §2
[18] = Cytotoxicity against mouse RAW264.7 cells assessed as cell viability at 10^-9 M after 24 hrs by MTT assay relative to control; assay type: cell-based; details: read-out: Activity; method in brief: as §2
RAW264.7 [19] = assay: Antiinflammatory activity in mouse RAW264.7 cells assessed as reduction in LPS-induced IL-6 production at 100 pM incubated for 2 hrs prior to LPS challenge measured after 24 hrs by ELISA; assay type: functional; method in brief: as §1
[20] = Cytotoxicity against mouse RAW264.7 cells assessed as cell viability at 10^-12 M after 24 hrs by MTT assay relative to control; assay type: cell-based; details: read-out: Activity; method in brief: as §2
RAW264.7 [21] = assay: Cytoprotective activity against H2O2-induced oxidative stress in mouse RAW264.7 cells assessed as decrease in LDH release at 1 pM incubated for 2 hrs prior to H2O2 addition by colorimetric assay relative to control; assay type: functional; parameters: scale not given: the % may be the effect or the level left
Method in brief: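 RAW 264.7 cells were seeded and pretreated with compound before H2O2 100 µM, in serum-free medium. Collected medium was centrifuged and incubated with reaction mix 30 min at room temperature. LDH was measured as NADH formation by colorimetric read at 490 nm. n = 8-10 replicates per concentration.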

RAW264.7 [22] = assay: Cytoprotective activity against H2O2-induced oxidative stress in mouse RAW264.7 cells assessed as decrease in LDH release at 1 pM incubated for 2 hrs prior to H2O2 addition by colorimetric assay relative to control; parameters: scale not given: the % may be the effect or the level left
RAW264.7 [23] = assay: Cytoprotective activity against H2O2-induced oxidative stress in mouse RAW264.7 cells assessed as cell viability at 1 pM incubated for 2 hrs prior to H2O2 addition measured after 24 hrs by MTT assay (reference value: 68 to 72.8%); assay type: functional; details: read-out: Activity

In the case of `COC(=O)CCN1CCc2ccc(C)cc21`, the viability at 0.01 µM (RAW264.7 [1]) is reported as 87.2%, the Activity (RAW264.7 [2]) is reported as “inactive” and the Activity (RAW264.7 [3]) is reported as “inactive”. The Activity (RAW264.7 [4]) was “inactive”.
With `COc1ccc2c(c1)CCN2CCCNC(C)C.Cl.Cl` the viability at 0.01 µM (RAW264.7 [1]) was 87.1%, the Activity (RAW264.7 [5]) was 50% and the Activity (RAW264.7 [3]) was “Dose-dependent effect”. The Activity (RAW264.7 [4]) was “Dose-dependent effect”, the Activity (RAW264.7 [6]) was 50% and the Activity (RAW264.7 [7]) was 50%.
With `Cc1ccc(S(C)(=O)=O)cc1.Cc1ccc(S(C)(=O)=O)cc1.NCCCN1CCc2cccc(OCc3ccccc3)c21` the viability at 0.1 µM (RAW264.7 [8]) was 79.3%, the Activity (RAW264.7 [3]) was “Dose-dependent effect” and the Activity (RAW264.7 [4]) was “Dose-dependent effect”. For the same molecule, the Activity (RAW264.7 [9]) was “inactive”.
For `CC(C)NCCCN1CCc2cccc(O)c21.Cc1ccc(S(C)(=O)=O)cc1.Cc1ccc(S(C)(=O)=O)cc1`, the Activity (RAW264.7 [10]) was “inactive” and the Activity (RAW264.7 [11]) was “inactive”.
In the case of `COc1ccc2c(c1)CCN2CCC(=O)O`, the Activity (RAW264.7 [2]) is reported as “inactive”, the viability at 0.1 µM (RAW264.7 [8]) is reported as 87.1% and the Activity (RAW264.7 [3]) is reported as “inactive”. For the same molecule, the Activity (RAW264.7 [4]) was “inactive”.
In the case of `CCCC1O[C@@H]2C[C@H]3[C@@H]4CCC5=CC(=O)C=C[C@]5(C)[C@H]4[C@@H](O)C[C@]3(C)[C@]2(C(=O)CO)O1` (stereo partly specified), the Activity (RAW264.7 [10]) is reported as “Active”, the Activity (RAW264.7 [11]) is reported as “Active” and the Activity (RAW264.7 [3]) is reported as “Active”.
With `COC(=O)CCC1CNc2ccccc21` (stereo unspecified) the viability at 24 h, 0.0001 µM [12] was 96.6%, the Activity (RAW264.7 [5]) was “Active” and the Activity (RAW264.7 [13]) was “Active”. For the same molecule, the viability at 24 h, 0.01 µM [14] was 94.5%, the viability at 24 h, 1e-05 µM [15] was 93.2% and the Activity (RAW264.7 [16]) was “Active”. The Activity (RAW264.7 [6]) was “Active”, the viability at 24 h, 0.1 µM [17] was 92.9% and the viability at 24 h, 0.001 µM [18] was 97.1%. The Activity (RAW264.7 [19]) was “Active”, the viability at 24 h, 1e-06 µM [20] was 99.5% and the Activity (RAW264.7 [7]) was “Active”.
In the case of `Cl.OCCCN1CCc2ccccc21`, the viability at 24 h, 0.0001 µM [12] is reported as 91.6%, the Activity (RAW264.7 [10]) is reported as “Active” and the Activity (RAW264.7 [11]) is reported as “Active”. The Activity (RAW264.7 [21]) was 16%, the Activity (RAW264.7 [22]) was 16% and the viability at 24 h, 0.01 µM [14] was 92.3%. For the same molecule, the viability at 24 h, 1e-05 µM [15] was 89.9%, the viability at 0.1 µM (RAW264.7 [8]) was 89.8% and the viability at 24 h, 0.1 µM [17] was 94.4%. The viability at 24 h, 0.001 µM [18] was 95.1% and the viability at 24 h, 1e-06 µM [20] was 89.5%.
Work on `c1ccc2c(c1)CCN2` [INDOLINE] yielded a viability at 0.01 µM (RAW264.7 [1]) of 90.4%.
Molecule `CC(C)NC(=O)CCN1CCc2cc(Cl)ccc21` has a viability at 24 h, 0.0001 µM [12] of 98.2%, a viability at 24 h, 0.01 µM [14] of 104% and a viability at 24 h, 1e-05 µM [15] of 96.3%. The Activity (RAW264.7 [2]) was “inactive”, the viability at 1 pM (RAW264.7 [23]) was 95.7% and the Activity (RAW264.7 [3]) was “inactive”. For the same molecule, the Activity (RAW264.7 [4]) was “inactive”, the viability at 24 h, 0.1 µM [17] was 103% and the viability at 24 h, 0.001 µM [18] was 97.9%. It also gave a viability at 24 h, 1e-06 µM [20] of 95.6%.
With `CC(C)NC(=O)CCN1CCc2ccc(F)cc21` the Activity (RAW264.7 [2]) was “inactive”, the viability at 0.1 µM (RAW264.7 [8]) was 86.9% and the Activity (RAW264.7 [3]) was “inactive”. The Activity (RAW264.7 [4]) was “inactive”.
`COC(=O)CCN1CCc2cc(OC)ccc21.Cl` showed an Activity (RAW264.7 [21]) of 16%, an Activity (RAW264.7 [22]) of 16% and a viability at 1 pM (RAW264.7 [23]) of 91%. For the same molecule, the Activity (RAW264.7 [3]) was “Active” and the Activity (RAW264.7 [9]) was 60%.
